Consider four compounds from ChEMBL document CHEMBL1770075, “Thermal solvent-free synthesis of novel pyrazolyl chalcones and pyrazolines as potential antimicrobial agents” (2011).

One may read the MIC as the smallest concentration in the dilution series that meets the test's criterion for growth inhibition. By MBC is commonly meant the smallest concentration meeting the test's criterion for killing. The low end stands for greater bactericidal potency, the high end for weaker bactericidal potency. One may read the MFC as the lowest tested concentration that kills the fungus rather than only halting it. Lower therefore signals more potent killing.

≈ marks a conversion by molar mass, not a printed value.

In assay [1] the test system is Streptococcus pyogenes. As to the kind of experiment: Antibacterial activity against clinical isolate of Streptococcus pyogenes after 24 hrs by disk diffusion method. The assay is classed as functional.
Assay [2] has as its system Staphylococcus aureus. As to the kind of experiment: Antibacterial activity against methicillin-resistant Staphylococcus aureus after 24 hrs by disk diffusion method. In kind it is functional. Background: In agar diffusion tests the substance spreads into inoculated agar from a disc or well.
The subject of assay [3] is Pseudomonas aeruginosa. Put plainly: Antibacterial activity against Pseudomonas aeruginosa ATCC 27853 after 24 hrs by disk diffusion method. The assay is classed as functional.
Assay [4] relates to Klebsiella pneumoniae. Put plainly: Antibacterial activity against clinical isolate of Klebsiella pneumoniae after 24 hrs by disk diffusion method. In kind it is functional.
The subject of assay [5] is Escherichia coli. Put plainly: Antibacterial activity against Escherichia coli ATCC 25922 after 24 hrs by disk diffusion method. The assay is classed as functional.
For assay [6], the system named is Streptococcus pyogenes. As to the kind of experiment: Antibacterial activity against clinical isolate of Streptococcus pyogenes after 24 hrs by broth dilution method. The assay is classed as functional. A general note: Dilution methods test growth across graded concentrations, often in twofold steps.
Assay [7] relates to Staphylococcus aureus. As to the kind of experiment: Antibacterial activity against methicillin-resistant Staphylococcus aureus after 24 hrs by broth dilution method. The assay is classed as functional.
Assay [8] concerns Pseudomonas aeruginosa. As to the kind of experiment: Antibacterial activity against Pseudomonas aeruginosa ATCC 27853 after 24 hrs by broth dilution method. In kind it is functional. The settings on record: ATCC 27853, 24 h.
Assay [9] has as its system Klebsiella pneumoniae. Put plainly: Antibacterial activity against clinical isolate of Klebsiella pneumoniae after 24 hrs by broth dilution method. The assay is classed as functional.
Assay [10] relates to Escherichia coli. As to the kind of experiment: Antibacterial activity against Escherichia coli ATCC 25922 after 24 hrs by broth dilution method. The assay is classed as functional. As to conditions: ATCC 25922, 24 h.
Assay [11] has as its system Streptococcus pyogenes. As to the kind of experiment: Bactericidal activity against clinical isolate of Streptococcus pyogenes after 18 to 24 hrs by colony counting method. The assay is classed as functional.
Assay [12] has as its system Staphylococcus aureus. Put plainly: Bactericidal activity against methicillin-resistant Staphylococcus aureus after 18 to 24 hrs by colony counting method. In kind it is functional. An outline of the steps: (§1)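 Colonies were counted after 18–24 h at 35 °C. MBC is the lowest concentration that kills 99.9% of the inoculum.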
The test system of assay [13] is Pseudomonas aeruginosa. Put plainly: Bactericidal activity against Pseudomonas aeruginosa ATCC 27853 after 18 to 24 hrs by colony counting method. The assay is classed as functional. The method, boiled down:
as §1

Assay [14] concerns Klebsiella pneumoniae. Put plainly: Bactericidal activity against clinical isolate of Klebsiella pneumoniae after 18 to 24 hrs by colony counting method. The assay is classed as functional.
Assay [15] has as its system Escherichia coli. Put plainly: Bactericidal activity against Escherichia coli ATCC 25922 after 18 to 24 hrs by colony counting method. The assay is classed as functional. An outline of the steps: as §1
In assay [16] the test system is Candida albicans. Put plainly: Antifungal activity against Candida albicans after 48 hrs by agar diffusion method. In kind it is functional.
Assay [17] has as its system Aspergillus fumigatus. Put plainly: Antifungal activity against Aspergillus fumigatus after 48 hrs by agar diffusion method. In kind it is functional.
The test system of assay [18] is Trichophyton mentagrophytes. Put plainly: Antifungal activity against Trichophyton mentagrophytes after 48 hrs by agar diffusion method. The assay is classed as functional.
Assay [19] has as its system Talaromyces marneffei. Put plainly: Antifungal activity against Penicillium marneffei after 48 hrs by agar diffusion method. In kind it is functional.
Assay [20] deals with Candida albicans. Put plainly: Antifungal activity against Candida albicans after 48 hrs. In kind it is functional. An outline of the steps:
(§2)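 Broth with two-fold serial dilutions of compound was inoculated with 1.6 × 10⁴–6 × 10⁴ c.f.u/ml and incubated at 35 °C. MIC is the lowest concentration that arrests growth. For MFC, 0.1 ml was spread on agar, colonies were counted after 48 h at 35 °C, and the endpoint was the lowest concentration killing 99.9%.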

Assay [21] concerns Aspergillus fumigatus. As to the kind of experiment: Antifungal activity against Aspergillus fumigatus after 48 hrs. The assay is classed as functional. An outline of the steps: as §2
Assay [22] deals with Trichophyton mentagrophytes. Put plainly: Antifungal activity against Trichophyton mentagrophytes after 48 hrs. In kind it is functional. The method, boiled down:
as §2

Assay [23] relates to Talaromyces marneffei. Put plainly: Antifungal activity against Penicillium marneffei after 48 hrs. In kind it is functional. An outline of the steps:
as §2

Assay [24] deals with Streptococcus pyogenes. As to the kind of experiment: Antibacterial activity against clinical isolate of Streptococcus pyogenes after 24 hrs at 30 ug by Halo zone test. The settings on record: read-out: DIZ.
The subject of assay [25] is Staphylococcus aureus. Put plainly: Antibacterial activity against methicillin-resistant Staphylococcus aureus at 30 ug after 24 hrs by Halo zone test. As to conditions: read-out: DIZ.
The test system of assay [26] is Klebsiella pneumoniae. As to the kind of experiment: Antibacterial activity against clinical isolate of Klebsiella pneumoniae at 30 ug after 24 hrs by Halo zone test. As to conditions: read-out: DIZ.
The subject of assay [27] is Pseudomonas aeruginosa. Put plainly: microbe, parasite or virus in culture. The settings on record: ATCC 27853, 24 h, read-out: DIZ.
The test system of assay [28] is Candida albicans. Put plainly: Antifungal activity against Candida albicans after 48 hrs by Halo zone test. The assay is classed as functional.
The subject of assay [29] is Aspergillus fumigatus. Put plainly: Antifungal activity against Aspergillus fumigatus after 48 hrs by Halo zone test. The assay is classed as functional.
For assay [30], the system named is Trichophyton mentagrophytes. Put plainly: Antifungal activity against Trichophyton mentagrophytes after 48 hrs by Halo zone test. The assay is classed as functional.
Assay [31] deals with Talaromyces marneffei. As to the kind of experiment: Antifungal activity against Penicillium marneffei after 48 hrs by Halo zone test. The assay is classed as functional.

`Cc1nn(-c2ccccc2)c(Cl)c1/C=C/C(=O)C1C(=O)N(C)C(=O)N(C)C1=O`: the “diameter of the inhibition zone (DIZ)” value came to 20.1 mm with Streptococcus pyogenes [1]; 17.3 mm with Staphylococcus aureus [2]; 25.2 mm with Pseudomonas aeruginosa [3]; 16.1 mm in the assay on Klebsiella pneumoniae [4]; 22.2 mm in the assay with Escherichia coli [5]; 21.3 mm with Candida albicans [16]. For the same compound, the “diameter of the inhibition zone (DIZ)” value in the assay on Aspergillus fumigatus [17] is 18.6 mm; in assay [18], 17.2 mm; with Talaromyces marneffei [19], 14.8 mm. Further, the minimum inhibitory concentration (MIC) was 25 µg/mL (≈ 62.4 µM) in the assay on Streptococcus pyogenes [6]; 25 µg/mL (≈ 62.4 µM) in the assay on Staphylococcus aureus [7]; 25 µg/mL (≈ 62.4 µM) against Pseudomonas aeruginosa [8]; 50 µg/mL (≈ 125 µM) in the assay on Klebsiella pneumoniae [9]; 25 µg/mL (≈ 62.4 µM) against Escherichia coli [10]; 25 µg/mL (≈ 62.4 µM) with Candida albicans [20]. For the same compound, the MIC (against Aspergillus fumigatus [21]; in assay [22]; against Talaromyces marneffei [23]) was 25 µg/mL (≈ 62.4 µM) throughout. The minimal bactericidal concentration (MBC) was found to be 50 µg/mL (≈ 125 µM) with Streptococcus pyogenes [11]; 50 µg/mL (≈ 125 µM) with Staphylococcus aureus [12]; 100 µg/mL (≈ 249 µM) in the assay on Pseudomonas aeruginosa [13]; 100 µg/mL (≈ 249 µM) in the assay on Klebsiella pneumoniae [14]; 50 µg/mL (≈ 125 µM) against Escherichia coli [15]. Also, the minimum fungicidal concentration (MFC) (in the assay with Candida albicans [20]; against Aspergillus fumigatus [21]; in assay [22]; against Talaromyces marneffei [23]) was 50 µg/mL (≈ 125 µM) in each case.

For `O=C(O)c1cn(C2CC2)c2cc(N3CCNCC3)c(F)cc2c1=O` [CIPROFLOXACIN], the zone of inhibition at 30 µg/disc in the assay on Streptococcus pyogenes [24] amounted to 24 mm; in the assay on Staphylococcus aureus [25], 25 mm; in the assay with Klebsiella pneumoniae [26], 18 mm; in the assay on Pseudomonas aeruginosa [27], 32 mm. For the same compound, the MBC against Staphylococcus aureus [12] was 50 µg/mL (≈ 151 µM); against Pseudomonas aeruginosa [13] it was 25 µg/mL (≈ 75.4 µM); against Escherichia coli [15] it was 50 µg/mL (≈ 151 µM).

Consider `OC(Cn1cncn1)(Cn1cncn1)c1ccc(F)cc1F` [FLUCONAZOLE], for which the “diameter of the inhibition zone (DIZ)” value in the assay with Candida albicans [28] is listed as 20 mm; in the assay on Aspergillus fumigatus [29] it was 20 mm; in [30], 19 mm; in the assay with Talaromyces marneffei [31], 18 mm. Moreover, the MFC (against Candida albicans [20]; in the assay with Aspergillus fumigatus [21]; in assay [22]; with Talaromyces marneffei [23]) was 12.5 µg/mL (≈ 40.8 µM) throughout. Further, the minimal inhibitory concentration (MIC) is 6.25 µg/mL (≈ 20.4 µM) with Candida albicans [20], 6.5 µg/mL (≈ 21.2 µM) in the assay on Aspergillus fumigatus [21], 6.25 µg/mL (≈ 20.4 µM) in [22] and 6.5 µg/mL (≈ 21.2 µM) in the assay on Talaromyces marneffei [23].

For `COC1=CC(=O)C[C@@H](C)[C@]12Oc1c(Cl)c(OC)cc(OC)c1C2=O` [GRISEOFULVIN], the “diameter of the inhibition zone (DIZ)” value is listed as 30 mm with Candida albicans [28], 27 mm in the assay with Aspergillus fumigatus [29], 24 mm in assay [30] and 20 mm with Talaromyces marneffei [31]. The MFC in the assay with Candida albicans [20] was found to be 12.5 µg/mL (≈ 35.4 µM); with Aspergillus fumigatus [21], 25 µg/mL (≈ 70.9 µM); in [22], 25 µg/mL (≈ 70.9 µM); with Talaromyces marneffei [23], 25 µg/mL (≈ 70.9 µM). The minimum inhibitory concentration (MIC) against Candida albicans [20] turned out to be 6.25 µg/mL (≈ 17.7 µM); against Aspergillus fumigatus [21], 12.5 µg/mL (≈ 35.4 µM); in assay [22] it was 6.25 µg/mL (≈ 17.7 µM); in the assay with Talaromyces marneffei [23], 12.5 µg/mL (≈ 35.4 µM).
